Test system: HEK-293T
Experiment: Multiplex assay against HEK293T;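 for Population Tubulin-Different-Phenotype (%): share of the cells with healthy nuclei that show this phenotype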
Type: toxicity, cell-based
Conditions: human
How it was run: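 Cells stained live at seeding with Hoechst33342, BioTracker Green Microtubule Cytoskeleton Dye, MitoTracker Red and Annexin V Alexa Fluor 680 were imaged on a CQ1 microscope at 37°C and 5% CO2 after compound addition. Their classification by CellPathfinder machine-learning gating ran from Hoechst high-intensity objects versus normal cells, to healthy, pyknosed or fragmented nuclei among normal cells, to mitotic or apoptotic among pyknosed cells. Tubulin, mitochondrial-mass and membrane-permeability phenotypes are per cents of healthy-nucleus cells.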

[1] = 12 h, 1 µM, compound concentration 1 uM, replicate 1
[2] = 12 h, 1 µM, compound concentration 1 uM, replicate 2
[3] = 12 h, 10 µM, compound concentration 10 uM, replicate 1
[4] = 12 h, 10 µM, compound concentration 10 uM, replicate 2
[5] = 24 h, 1 µM, compound concentration 1 uM, replicate 1
[6] = 24 h, 1 µM, compound concentration 1 uM, replicate 2
[7] = 24 h, 10 µM, compound concentration 10 uM, replicate 1
[8] = 24 h, 10 µM, compound concentration 10 uM, replicate 2
[9] = 48 h, 1 µM, compound concentration 1 uM, replicate 1
[10] = 48 h, 1 µM, compound concentration 1 uM, replicate 2
[11] = 48 h, 10 µM, compound concentration 10 uM, replicate 1
[12] = 48 h, 10 µM, compound concentration 10 uM, replicate 2

O=C1NC(=O)C(c2cnc3ccccn23)=C1c1cn2c3c(cc(F)cc13)CN(C(=O)N1CCCCC1)CC2 [LY-2090314]
Population Apoptotic (%) [1]: 46%
Population Fragmented Nuclei (%) [1]: 8%
Population Healthy Nuclei (%) [1]: 18%
Population Hoechst High Intensity Objects (%) [1]: 16%
Population Membrane Permeable-Phenotype (%) [1]: 10%
Population Mitochondria Different-Phenotype (%) [1]: 93%
Population Mitotic Cells (%) [1]: 53%
Population Normal (%) [1]: 83%
Population Pyknosed Nuclei (%) [1]: 73%
Population Tubulin-Different-Phenotype (%) [1]: 89%
Total Cell Count [1]: 191
Population Apoptotic (%) [2]: 26%
Population Fragmented Nuclei (%) [2]: 6%
Population Healthy Nuclei (%) [2]: 31%
Population Hoechst High Intensity Objects (%) [2]: 7%
Population Membrane Permeable-Phenotype (%) [2]: 16%
Population Mitochondria Different-Phenotype (%) [2]: 51%
Population Mitotic Cells (%) [2]: 73%
Population Normal (%) [2]: 92%
Population Pyknosed Nuclei (%) [2]: 62%
Population Tubulin-Different-Phenotype (%) [2]: 61%
Total Cell Count [2]: 210
Population Apoptotic (%) [3]: 76%
Population Fragmented Nuclei (%) [3]: 8%
Population Healthy Nuclei (%) [3]: 18%
Population Hoechst High Intensity Objects (%) [3]: 17%
Population Membrane Permeable-Phenotype (%) [3]: 0%
Population Mitochondria Different-Phenotype (%) [3]: 100%
Population Mitotic Cells (%) [3]: 23%
Population Normal (%) [3]: 82%
Population Pyknosed Nuclei (%) [3]: 73%
Population Tubulin-Different-Phenotype (%) [3]: 96%
Total Cell Count [3]: 186
Population Apoptotic (%) [4]: 58%
Population Fragmented Nuclei (%) [4]: 6%
Population Healthy Nuclei (%) [4]: 5%
Population Hoechst High Intensity Objects (%) [4]: 8%
Population Membrane Permeable-Phenotype (%) [4]: 14%
Population Mitochondria Different-Phenotype (%) [4]: 85%
Population Mitotic Cells (%) [4]: 41%
Population Normal (%) [4]: 91%
Population Pyknosed Nuclei (%) [4]: 87%
Population Tubulin-Different-Phenotype (%) [4]: 85%
Total Cell Count [4]: 135
Population Apoptotic (%) [5]: 53%
Population Fragmented Nuclei (%) [5]: 13%
Population Healthy Nuclei (%) [5]: 26%
Population Hoechst High Intensity Objects (%) [5]: 17%
Population Membrane Permeable-Phenotype (%) [5]: 6%
Population Mitochondria Different-Phenotype (%) [5]: 93%
Population Mitotic Cells (%) [5]: 46%
Population Normal (%) [5]: 82%
Population Pyknosed Nuclei (%) [5]: 59%
Population Tubulin-Different-Phenotype (%) [5]: 79%
Total Cell Count [5]: 198
Population Apoptotic (%) [6]: 29%
Population Fragmented Nuclei (%) [6]: 5%
Population Healthy Nuclei (%) [6]: 44%
Population Hoechst High Intensity Objects (%) [6]: 6%
Population Membrane Permeable-Phenotype (%) [6]: 8%
Population Mitochondria Different-Phenotype (%) [6]: 42%
Population Mitotic Cells (%) [6]: 70%
Population Normal (%) [6]: 93%
Population Pyknosed Nuclei (%) [6]: 50%
Population Tubulin-Different-Phenotype (%) [6]: 66%
Total Cell Count [6]: 256
Population Apoptotic (%) [7]: 86%
Population Healthy Nuclei (%) [7]: 38%
Population Hoechst High Intensity Objects (%) [7]: 14%
Population Membrane Permeable-Phenotype (%) [7]: 1%
Population Mitotic Cells (%) [7]: 13%
Population Normal (%) [7]: 85%
Population Pyknosed Nuclei (%) [7]: 52%
Total Cell Count [7]: 187
Population Apoptotic (%) [8]: 77%
Population Fragmented Nuclei (%) [8]: 8%
Population Healthy Nuclei (%) [8]: 30%
Population Hoechst High Intensity Objects (%) [8]: 8%
Population Membrane Permeable-Phenotype (%) [8]: 2%
Population Mitochondria Different-Phenotype (%) [8]: 100%
Population Mitotic Cells (%) [8]: 22%
Population Normal (%) [8]: 91%
Population Pyknosed Nuclei (%) [8]: 61%
Population Tubulin-Different-Phenotype (%) [8]: 95%
Total Cell Count [8]: 148
Population Apoptotic (%) [9]: 52%
Population Fragmented Nuclei (%) [9]: 15%
Population Healthy Nuclei (%) [9]: 39%
Population Hoechst High Intensity Objects (%) [9]: 14%
Population Membrane Permeable-Phenotype (%) [9]: 1%
Population Mitochondria Different-Phenotype (%) [9]: 67%
Population Mitotic Cells (%) [9]: 47%
Population Normal (%) [9]: 85%
Population Pyknosed Nuclei (%) [9]: 44%
Population Tubulin-Different-Phenotype (%) [9]: 73%
Total Cell Count [9]: 230
Population Apoptotic (%) [10]: 29%
Population Fragmented Nuclei (%) [10]: 3%
Population Healthy Nuclei (%) [10]: 68%
Population Hoechst High Intensity Objects (%) [10]: 8%
Population Membrane Permeable-Phenotype (%) [10]: 12%
Population Mitochondria Different-Phenotype (%) [10]: 24%
Population Mitotic Cells (%) [10]: 70%
Population Normal (%) [10]: 91%
Population Pyknosed Nuclei (%) [10]: 27%
Population Tubulin-Different-Phenotype (%) [10]: 57%
Total Cell Count [10]: 309
Population Apoptotic (%) [11]: 80%
Population Fragmented Nuclei (%) [11]: 11%
Population Hoechst High Intensity Objects (%) [11]: 12%
Population Membrane Permeable-Phenotype (%) [11]: 0%
Population Mitochondria Different-Phenotype (%) [11]: 99%
Population Mitotic Cells (%) [11]: 19%
Population Normal (%) [11]: 87%
Population Pyknosed Nuclei (%) [11]: 23%
Total Cell Count [11]: 200
Population Apoptotic (%) [12]: 78%
Population Fragmented Nuclei (%) [12]: 7%
Population Healthy Nuclei (%) [12]: 65%
Population Hoechst High Intensity Objects (%) [12]: 5%
Population Membrane Permeable-Phenotype (%) [12]: 5%
Population Mitochondria Different-Phenotype (%) [12]: 95%
Population Mitotic Cells (%) [12]: 21%
Population Normal (%) [12]: 94%
Population Pyknosed Nuclei (%) [12]: 27%
Population Tubulin-Different-Phenotype (%) [12]: 97%
Total Cell Count [12]: 159
